Calls of active or inactive are those of the source.
How the values were obtained:
Rattus norvegicus [1] = species on record: Rattus norvegicus; experiment: Inhibitory concentration against [3H]- NE uptake in crude rat synaptosomes; type: functional; settings: Brain
Procedure, shortened: (§1)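 Crude synaptosomes from male Sprague-Dawley rat tissue homogenised in ice-cold isotonic sucrose. Preincubated 5 min at 37 °C under aeration with pargyline (final 100 μM), then chilled. Tritiated transmitter added at 10 nM final and uptake run 5 min at 37 °C. Catecholamine buffer had 0.06 mM ascorbate. Filtered and counted by scintillation. 9–10 concentrations in triplicate, 3–4 experiments, four-parameter logistic fit for IC50 ± SEM.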

Rattus norvegicus [2] = species on record: Rattus norvegicus; experiment: Inhibitory concentration against [3H]- DA uptake in crude rat synaptosomes; type: functional; settings: Brain; procedure, shortened: as §1
Rattus norvegicus [3] = species on record: Rattus norvegicus; experiment: Inhibitory concentration against [3H]- 5-HT uptake in crude rat synaptosomes; type: functional; settings: Brain; procedure, shortened: as §1
Rattus norvegicus [4] = experiment: Percentage of nondisrupted animals selecting drug liver in S-1c trained at 0.250 mg/kg; type: functional; settings: dose 0.25 mg/kg
Rattus norvegicus [5] = experiment: Number of animals tested to that of number of animals disrupted in S-1c trained at 0.500 mg/kg; Number of animals tested=15; type: functional; settings: dose 0.5 mg/kg
Procedure, shortened: (§2)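 Drug-discrimination rats were male Sprague-Dawley, 175–200 g, kept at about 80% of free-feeding weight. They were trained against saline on (S)-1c·HCl 1.75 mg/kg, 3·HCl 1.71 mg/kg or (S)-amphetamine sulfate 1 mg/kg. Test drug was given ip in 0.9% saline at 1 mL/kg, 30 min before sessions run under extinction. A session ended at 50 presses on one lever; failing 50 presses within 5 min was scored as disrupted.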

Rattus norvegicus [6] = experiment: Percentage of nondisrupted animals selecting drug liver in (S)-amphetamine trained at 0.500 mg/kg; type: functional; settings: dose 0.5 mg/kg
Procedure, shortened: (§3)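 Rats and training are as above: male Sprague-Dawley, food-restricted, with training doses per drug group. Test drug was given ip in saline 30 min before extinction sessions. %SDL is the share of nondisrupted rats reaching 50 presses on the drug lever. A rat not completing 50 presses in 5 min was scored as disrupted.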

Rattus norvegicus [7] = experiment: Number of animals tested to that of number of animals disrupted in (s)-amphetamine trained at 0.500 mg/kg; Number of animals tested=15; type: functional; settings: dose 0.5 mg/kg
Rattus norvegicus [8] = experiment: Percentage of nondisrupted animals selecting drug liver in (S)-amphetamine trained at 1 mg/kg; type: functional; procedure, shortened: as §3
Rattus norvegicus [9] = experiment: Percentage of nondisrupted animals selecting drug liver in (S)-amphetamine trained at 0.125 mg/kg; type: functional; procedure, shortened: as §3
Rattus norvegicus [10] = experiment: Number of animals tested to that of number of animals disrupted in (s)-amphetamine trained at 0.250 mg/kg; Number of animals tested=14; type: functional; settings: dose 0.25 mg/kg; procedure, shortened: as §2
Rattus norvegicus [11] = experiment: Number of animals tested to that of number of animals disrupted in S-1c trained at 0.125 mg/kg; Number of animals tested=14; type: functional; procedure, shortened: as §2
Rattus norvegicus [12] = experiment: Percentage of nondisrupted animals selecting drug liver in 3 trained at 0.125 mg/kg; type: functional; procedure, shortened: as §3
Rattus norvegicus [13] = experiment: Number of animals tested to that of number of animals disrupted in 3 trained at 1 mg/kg; Number of animals tested=10; type: functional; procedure, shortened: as §2
Rattus norvegicus [14] = experiment: Number of animals tested to that of number of animals disrupted in 3 trained at 0.250 mg/kg; Number of animals tested=11; type: functional; settings: dose 0.25 mg/kg; procedure, shortened: as §2
Rattus norvegicus [15] = experiment: Percentage of nondisrupted animals selecting drug liver in S-1c trained at 1 mg/kg; type: functional
Rattus norvegicus [16] = experiment: Percentage of nondisrupted animals selecting drug liver in 3 trained at 0.500 mg/kg; type: functional; settings: dose 0.5 mg/kg; procedure, shortened: as §3
Rattus norvegicus [17] = experiment: Number of animals tested to that of number of animals disrupted in 3 trained at 0.500 mg/kg; Number of animals tested=12; type: functional; settings: dose 0.5 mg/kg; procedure, shortened: as §2
Rattus norvegicus [18] = experiment: Number of animals tested to that of number of animals disrupted in (s)-amphetamine trained at 0.125 mg/kg; Number of animals tested=15; type: functional; procedure, shortened: as §2
Rattus norvegicus [19] = experiment: Number of animals tested to that of number of animals disrupted in 3 trained at 0.125 mg/kg; Number of animals tested=10; type: functional; procedure, shortened: as §2
Rattus norvegicus [20] = experiment: Number of animals tested to that of number of animals disrupted in (s)-amphetamine trained at 1 mg/kg; Number of animals tested=10; type: functional; procedure, shortened: as §2
Rattus norvegicus [21] = experiment: Percentage of nondisrupted animals selecting drug liver in 3 trained at 1 mg/kg; type: functional; procedure, shortened: as §3
Rattus norvegicus [22] = experiment: Percentage of nondisrupted animals selecting drug liver in 3 trained at 0.250 mg/kg; type: functional; settings: dose 0.25 mg/kg; procedure, shortened: as §3
Rattus norvegicus [23] = experiment: Percentage of nondisrupted animals selecting drug liver in S-1c trained at 0.125 mg/kg; type: functional; procedure, shortened: as §3
Rattus norvegicus [24] = experiment: Tested for drug-discrimination stimulus effect at 0.250 mg/kg in s)-amphetamine trained animals; NS= No substitution; type: functional, organism-based; design: dose 0.25 mg/kg
Procedure, shortened: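 Food-restricted male Sprague-Dawley rats were trained to tell (S)-amphetamine sulfate 1 mg/kg from saline. Test drug was given ip in 0.9% saline 30 min before extinction sessions, with 50 presses on one lever required within 5 min. No substitution was defined as 59% or less of nondisrupted rats selecting the drug lever, judged on the maximum across doses.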

Rattus norvegicus [25] = experiment: Number of animals tested to that of number of animals disrupted in S-1c trained at 0.250 mg/kg; Number of animals tested=15; type: functional; settings: dose 0.25 mg/kg; procedure, shortened: as §2
Rattus norvegicus [26] = experiment: Number of animals tested to that of number of animals disrupted in S-1c trained at 1 mg/kg; Number of animals tested=9; type: functional; procedure, shortened: as §2
Rattus norvegicus [27] = experiment: Tested for drug-discrimination stimulus effect at 0.250 mg/kg in S-1c trained animals; 0.15-0.28; type: functional
Procedure, shortened: (§4)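 Male Sprague-Dawley rats (175–200 g) held at about 80% of free-feeding weight were trained on two levers to tell (S)-1c·HCl 1.75 mg/kg from saline. Test drugs were given in 0.9% saline, ip, 30 min before sessions run under extinction. A session ended at 50 presses on one lever, or was scored disrupted if not done within 5 min. %SDL counts nondisrupted rats. ED50 and 95% CI were derived by Litchfield–Wilcoxon.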

Rattus norvegicus [28] = experiment: Percentage of nondisrupted animals selecting drug liver in S-1c trained at 0.500 mg/kg; type: functional; settings: dose 0.5 mg/kg; procedure, shortened: as §4
Rattus norvegicus [29] = experiment: Percentage of nondisrupted animals selecting drug liver in (S)-amphetamine trained at 0.250 mg/kg; type: functional; settings: dose 0.25 mg/kg; procedure, shortened: as §3
Rattus norvegicus [30] = experiment: Percentage of nondisrupted animals selecting drug liver in 3 trained at 0.429 mg/kg; SDL; type: functional; procedure, shortened: as §3
Rattus norvegicus [31] = experiment: Percentage of nondisrupted animals selecting drug liver in S-1c trained at 0.429 mg/kg; SDL; type: functional
Rattus norvegicus [32] = experiment: Number of animals tested to that of number of animals disrupted in 3 trained at 0.108 mg/kg; Number of animals tested=8; type: functional; procedure, shortened: as §2
Rattus norvegicus [33] = experiment: Number of animals tested to that of number of animals disrupted in 3 trained at 0.643 mg/kg; Number of animals tested=12; type: functional; procedure, shortened: as §2
Rattus norvegicus [34] = experiment: Number of animals tested to that of number of animals disrupted in S-1c trained at 0.429 mg/kg; Number of animals tested=10; type: functional; procedure, shortened: as §2
Rattus norvegicus [35] = experiment: Percentage of nondisrupted animals selecting drug liver in S-1c trained at 0.643 mg/kg; SDL; type: functional
Rattus norvegicus [36] = experiment: Number of animals tested to that of number of animals disrupted in S-1c trained at 0.108 mg/kg; Number of animals tested=7; type: functional; procedure, shortened: as §2
Rattus norvegicus [37] = experiment: Number of animals tested to that of number of animals disrupted in S-1c trained at 0.215 mg/kg; Number of animals tested=10; type: functional; procedure, shortened: as §2
Rattus norvegicus [38] = experiment: Number of animals tested to that of number of animals disrupted in 3 trained at 0.214 mg/kg; Number of animals tested=12; type: functional; procedure, shortened: as §2
Rattus norvegicus [39] = experiment: Percentage of nondisrupted animals selecting drug liver in 3 trained at 0.214 mg/kg; SDL; type: functional; procedure, shortened: as §3
Rattus norvegicus [40] = experiment: Percentage of nondisrupted animals selecting drug liver in S-1c trained at 0.857 mg/kg; SDL; type: functional
Rattus norvegicus [41] = experiment: Number of animals tested to that of number of animals disrupted in 3 trained at 0.429 mg/kg; Number of animals tested=12; type: functional; procedure, shortened: as §2
Rattus norvegicus [42] = experiment: Percentage of nondisrupted animals selecting drug liver in S-1c trained at 0.108 mg/kg; SDL; type: functional; procedure, shortened: as §3
Rattus norvegicus [43] = experiment: Percentage of nondisrupted animals selecting drug liver in 3 trained at 0.643 mg/kg; SDL; type: functional; procedure, shortened: as §3
Rattus norvegicus [44] = experiment: Number of animals tested to that of number of animals disrupted in S-1c trained at 0.643 mg/kg; Number of animals tested=12; type: functional
Rattus norvegicus [45] = experiment: Tested for drug-discrimination stimulus effect at 0.215 mg/kg in S-1c trained animals; 0.23-0.57; type: functional; procedure, shortened: as §4
Rattus norvegicus [46] = experiment: Number of animals tested to that of number of animals disrupted in 3 trained at 0.857 mg/kg; Number of animals tested=12; type: functional; procedure, shortened: as §2
Rattus norvegicus [47] = experiment: Number of animals tested to that of number of animals disrupted in 3 trained at 1.286 mg/kg; Number of animals tested=8; type: functional; procedure, shortened: as §2
Rattus norvegicus [48] = experiment: Percentage of nondisrupted animals selecting drug liver in 3 trained at 0.857 mg/kg; SDL; type: functional; procedure, shortened: as §3
Rattus norvegicus [49] = experiment: Percentage of nondisrupted animals selecting drug liver in 3 trained at 1.286 mg/kg; SDL; type: functional; procedure, shortened: as §3
Rattus norvegicus [50] = experiment: Percentage of nondisrupted animals selecting drug liver in 3 trained at 0.108 mg/kg; SDL; type: functional; procedure, shortened: as §3
Rattus norvegicus [51] = experiment: Number of animals tested to that of number of animals disrupted in S-1c trained at 0.857 mg/kg; Number of animals tested=11; type: functional; procedure, shortened: as §2
Rattus norvegicus [52] = experiment: Percentage of nondisrupted animals selecting drug liver in S-1c trained at 0.215 mg/kg; SDL; type: functional; procedure, shortened: as §3

CC(N)Cc1ccc2c(c1)OCO2 (stereo not drawn) [TENAMFETAMINE]
IC50 (Rattus norvegicus [1]): 629 nM | IC50 (Rattus norvegicus [2]): 1360 nM | IC50 (Rattus norvegicus [3]): 369 nM

CC(N)Cc1ccc2c(c1)CCC2 (stereo not drawn)
SDL (Rattus norvegicus [4]): 70% | Activity (Rattus norvegicus [5]): 3 | SDL (Rattus norvegicus [6]): 0% | Activity (Rattus norvegicus [7]): 7 | SDL (Rattus norvegicus [8]): 0% | SDL (Rattus norvegicus [9]): 0% | Activity (Rattus norvegicus [10]): 2 | Activity (Rattus norvegicus [11]): 3 | SDL (Rattus norvegicus [12]): 13% | Activity (Rattus norvegicus [13]): 8 | Activity (Rattus norvegicus [14]): 5 | SDL (Rattus norvegicus [15]): 100% | SDL (Rattus norvegicus [16]): 83% | IC50 (Rattus norvegicus [1]): 849 nM | Activity (Rattus norvegicus [17]): 6 | Activity (Rattus norvegicus [18]): 2 | Activity (Rattus norvegicus [19]): 2 | IC50 (Rattus norvegicus [2]): 1850 nM | Activity (Rattus norvegicus [20]): 6 | SDL (Rattus norvegicus [21]): 100% | SDL (Rattus norvegicus [22]): 17% | IC50 (Rattus norvegicus [3]): 82 nM | SDL (Rattus norvegicus [23]): 9% | ED50 (Rattus norvegicus [24]): inactive | Activity (Rattus norvegicus [25]): 5 | Activity (Rattus norvegicus [26]): 2 | ED50 (Rattus norvegicus [27]): 0.2 mg/kg | SDL (Rattus norvegicus [28]): 100% | SDL (Rattus norvegicus [29]): 0%

CC(N)Cc1ccc2c(c1)OCC2 (stereo not drawn)
SDL (Rattus norvegicus [30]): 83% | SDL (Rattus norvegicus [31]): 57% | Activity (Rattus norvegicus [32]): 6 | Activity (Rattus norvegicus [33]): 5 | Activity (Rattus norvegicus [34]): 3 | SDL (Rattus norvegicus [35]): 88% | Activity (Rattus norvegicus [36]): 2 | Activity (Rattus norvegicus [37]): 3 | Activity (Rattus norvegicus [38]): 6 | SDL (Rattus norvegicus [39]): 17% | IC50 (Rattus norvegicus [1]): 980 nM | SDL (Rattus norvegicus [40]): 100% | Activity (Rattus norvegicus [41]): 6 | SDL (Rattus norvegicus [42]): 0% | SDL (Rattus norvegicus [43]): 100% | Activity (Rattus norvegicus [44]): 4 | IC50 (Rattus norvegicus [2]): 2000 nM | ED50 (Rattus norvegicus [45]): 0.4 mg/kg | Activity (Rattus norvegicus [46]): 2 | Activity (Rattus norvegicus [47]): 6 | SDL (Rattus norvegicus [48]): 90% | SDL (Rattus norvegicus [49]): 100% | SDL (Rattus norvegicus [50]): 0% | Activity (Rattus norvegicus [51]): 5 | IC50 (Rattus norvegicus [3]): 322 nM | SDL (Rattus norvegicus [52]): 14%

From ChEMBL document CHEMBL1126909, “Synthesis and pharmacological examination of benzofuran, indan, and tetralin analogues of 3,4-(methylenedioxy)amphetamine” (J Med Chem, 1993)
